In brackets after ≈: the same amount, converted by molar mass.
Assays:
[1] = tested on: HEK293; test: Cytotoxicity against HEK293 cells; type: cell-based; conditions: Homo sapiens
Summary of the method: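 HEK 293 cell toxicity assay, with puromycin as the control. Read-out is EC50.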

[2] = Solubility of the compound at pH 2; type: physicochemical; conditions: buffer
[3] = Distribution coefficient log D of the compound at pH 7.4; type: physicochemical; conditions: octanol/water
Summary of the method: (§1)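 Log D at each pH was estimated by a chromatographic method.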

[4] = Distribution coefficient log D of the compound at pH 3; type: physicochemical; conditions: octanol/water; summary of the method: as §1
[5] = Solubility of the compound at pH 6.5; type: physicochemical; conditions: buffer
[6] = Intrinsic clearance in human liver microsomes; type: ADME, Microsome
Summary of the method: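 Compound was incubated with human liver microsomes. Parent loss and metabolites were followed by LCMS. Concentration versus time was fitted to exponential decay to get the first-order depletion rate constant, which gave in vitro CLint and a predicted hepatic extraction ratio.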

[7] = tested on: Plasmodium falciparum; test: Antimalarial activity against Plasmodium falciparum 3D7 infected in human erythrocyte; type: functional, organism-based
Summary of the method: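 Asexual erythrocytic-stage culture of the P. falciparum 3D7 strain, with chloroquine as the reference control. Read-out is EC50.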

[8] = tested on: Plasmodium falciparum; test: Antimalarial activity against Plasmodium falciparum Dd2 infected in human erythrocyte; type: functional, organism-based
Summary of the method: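 Chloroquine-resistant P. falciparum Dd2 grown at the erythrocytic stage, with chloroquine as the control. EC50 was determined.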

[9] = tested on: L6; test: Cytotoxicity against rat L6 cells; type: cell-based

EC50 [7] [µM]	Structure (SMILES)	EC50 [1] [µM]	also measured
	CSc1nncc(-c2cnnc(SC)n2)n1	68	solubility [2]: 15.3 µM (≈ 3.86 µg/mL); logD [3]: 2.4; logD [4]: 2.4; solubility [5]: 14.5 µM (≈ 3.66 µg/mL)
	CCSc1nncc(-c2cnnc(SCC)n2)n1	84	
	CCCSc1nncc(-c2cnnc(SCCC)n2)n1	> 115	
	CSc1nncc(-c2cnnc(OCCN(C)C)n2)n1	24	
1.6	CCc1nncc(-c2cnnc(CC)n2)n1		solubility [2]: 426 µM (≈ 92.1 µg/mL); microsomal CLint [6]: 11.7 µL/min/mg; logD [3]: 1.6; logD [4]: 1.6; solubility [5]: 311 µM (≈ 67.3 µg/mL)
	COc1nncc(-c2cnnc(OC)n2)n1	36	
	CCCCSc1nncc(-c2cnnc(SCCCC)n2)n1	> 115	
0.47	CN(C)CCSc1nncc(-c2cnnc(SCCN(C)C)n2)n1	25	EC50 [8]: 0.62 µM
0.023	CCN(CC)CCSc1nncc(-c2cnnc(SC)n2)n1	9	EC50 [8]: 0.012 µM
0.44	CCN(CC)CCSc1nncc(-c2cnnc(SCCN(CC)CC)n2)n1	16	EC50 [8]: 0.79 µM
	COc1nncc(-c2cnnc(SC)n2)n1	18	EC50 [9]: 33 µM

— ChEMBL document CHEMBL1255192, “3-alkylthio-1,2,4-triazine dimers with potent antimalarial activity” (Bioorg Med Chem Lett, 2010)
